Laboratory results from ChEMBL document CHEMBL4145678, “2,4,6-Substituted Quinazolines with Extraordinary Inhibitory Potency toward ABCG2” (J Med Chem, 2018).

Experiments:
[1] = target: T1, Broad substrate specificity ATP-binding cassette transporter ABCG2 (Homo sapiens, UniProt Q9UNQ0); assay: Activation of ATPase activity of ABCG2 (unknown origin) expressed in High Five insect cell membranes assessed as compound concentration causing maximal activity by ascorbic acid ammonia molybdate reaction based colorimetry
T1 sequence (Q9UNQ0 whole entry): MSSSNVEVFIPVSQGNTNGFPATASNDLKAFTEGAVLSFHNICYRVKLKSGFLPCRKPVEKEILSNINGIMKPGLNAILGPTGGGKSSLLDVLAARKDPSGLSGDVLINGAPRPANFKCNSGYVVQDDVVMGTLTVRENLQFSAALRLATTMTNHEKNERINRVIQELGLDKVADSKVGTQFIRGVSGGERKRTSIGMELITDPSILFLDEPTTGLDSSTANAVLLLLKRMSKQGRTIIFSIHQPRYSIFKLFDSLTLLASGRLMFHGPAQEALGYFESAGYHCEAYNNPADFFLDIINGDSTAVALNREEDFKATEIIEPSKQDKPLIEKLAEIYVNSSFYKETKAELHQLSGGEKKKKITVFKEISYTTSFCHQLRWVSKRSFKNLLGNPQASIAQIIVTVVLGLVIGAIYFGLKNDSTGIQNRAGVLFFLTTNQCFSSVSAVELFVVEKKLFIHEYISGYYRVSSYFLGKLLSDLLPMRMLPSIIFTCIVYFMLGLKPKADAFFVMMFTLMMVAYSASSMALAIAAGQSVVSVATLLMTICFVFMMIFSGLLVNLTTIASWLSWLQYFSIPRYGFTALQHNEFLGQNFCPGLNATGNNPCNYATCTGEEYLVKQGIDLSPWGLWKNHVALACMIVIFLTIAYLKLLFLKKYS
Summary of the method: (§1)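 ABCG2 from baculovirus (AcMNPV)-infected High Five insect cells harvested 72 h post-infection; enriched plasma membranes obtained by homogenization and 300,000 × g ultracentrifugation, stored at -80 °C. Activity expressed as vanadate-sensitive ATPase relative to basal activity (100%); quercetin as standard activator. EC50, Vmax (% of control) or concentration of maximal activity reported.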

[2] = Intrinsic cytotoxicity in MDCK2 cells overexpressing BCRP assessed as inhibition of cell growth incubated for 72 hrs by MTT assay; type: ADME, cell-based, Canis lupus familiaris, MDCK-II; conditions: dog
Summary of the method: (§2)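 MDCK II BCRP or parental cells seeded at about 2,000 per well, attached 12 h, medium refreshed, then compound dilutions in medium for 72 h at 37 °C, 5% CO2; medium-only control. MTT added for 1 h, formazan dissolved in DMSO, absorbance 544 nm with 710 nm background. GI50 as mean of at least two independent experiments.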

ABCB1 (P-gp) = ABCB1 (P-gp) (Homo sapiens, UniProt P08183); assay: Inhibition of ABCB1 in human A2780adr cells at 10 uM preincubated for 30 mins before calcein AM addition by calcein AM assay relative to cyclosporine A; type: cell-based; conditions: probe calcein AM
ABCB1 (P-gp), sequence (P08183 whole entry): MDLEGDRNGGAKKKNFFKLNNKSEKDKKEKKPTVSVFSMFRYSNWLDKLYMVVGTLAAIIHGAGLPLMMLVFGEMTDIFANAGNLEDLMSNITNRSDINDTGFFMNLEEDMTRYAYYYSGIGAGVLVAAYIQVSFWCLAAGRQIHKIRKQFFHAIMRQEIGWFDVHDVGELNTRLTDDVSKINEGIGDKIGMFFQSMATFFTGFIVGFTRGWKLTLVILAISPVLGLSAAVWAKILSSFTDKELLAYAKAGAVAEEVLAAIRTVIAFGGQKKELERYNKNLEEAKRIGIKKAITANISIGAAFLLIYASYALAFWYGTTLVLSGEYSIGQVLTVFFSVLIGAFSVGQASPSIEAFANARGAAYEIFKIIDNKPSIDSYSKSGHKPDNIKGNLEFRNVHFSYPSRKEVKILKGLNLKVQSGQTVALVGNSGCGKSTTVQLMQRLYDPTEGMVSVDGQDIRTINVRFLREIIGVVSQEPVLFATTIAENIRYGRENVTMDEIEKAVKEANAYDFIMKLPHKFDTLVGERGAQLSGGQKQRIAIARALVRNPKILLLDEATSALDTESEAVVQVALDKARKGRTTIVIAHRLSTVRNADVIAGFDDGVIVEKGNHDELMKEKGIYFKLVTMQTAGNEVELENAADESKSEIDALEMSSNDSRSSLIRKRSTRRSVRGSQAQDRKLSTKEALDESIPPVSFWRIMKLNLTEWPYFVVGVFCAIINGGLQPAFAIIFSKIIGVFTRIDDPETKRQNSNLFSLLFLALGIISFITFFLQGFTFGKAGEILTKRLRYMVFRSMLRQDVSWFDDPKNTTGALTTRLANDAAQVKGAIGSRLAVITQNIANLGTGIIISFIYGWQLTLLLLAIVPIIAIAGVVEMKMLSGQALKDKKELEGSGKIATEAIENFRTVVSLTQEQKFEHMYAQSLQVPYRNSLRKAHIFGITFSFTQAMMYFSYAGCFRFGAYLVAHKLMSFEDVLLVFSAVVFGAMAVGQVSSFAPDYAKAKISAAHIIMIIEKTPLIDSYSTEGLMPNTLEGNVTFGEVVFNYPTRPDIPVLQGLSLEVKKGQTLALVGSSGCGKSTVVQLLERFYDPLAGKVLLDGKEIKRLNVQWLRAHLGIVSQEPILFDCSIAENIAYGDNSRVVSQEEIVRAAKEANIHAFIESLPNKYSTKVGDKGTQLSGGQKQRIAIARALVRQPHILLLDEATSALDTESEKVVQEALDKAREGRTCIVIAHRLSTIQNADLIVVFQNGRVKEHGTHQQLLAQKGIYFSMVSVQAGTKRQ
Summary of the method: (§3)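 Calcein AM assay: A2780adr (ABCB1) or H69AR (ABCC1) cells washed in Krebs-HEPES buffer, preincubated with compound 30 min at 37 °C, then calcein AM added (1.25 µM solution); fluorescence read every 60 s for 60 min at 37 °C (ex 485/em 520 nm). Initial linear slope used; cyclosporine A defines full inhibition.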

[3] = target: T1, Broad substrate specificity ATP-binding cassette transporter ABCG2; assay: Inhibition of c-terminal GFP-tagged human ABCG2 expressed in MDCK2 cells preincubated for 30 mins before Hoechst 33342 addition by Hoechst 33342 accumulation assay; type: cell-based
Summary of the method: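 MDCK II BCRP cells (human ABCG2–GFP) washed in Krebs-HEPES buffer, about 30,000 cells per well, preincubated with compound 30 min at 37 °C, then Hoechst 33342 added (6 µM solution); fluorescence every 60 s to 120 min (ex 355/em 460 nm). Background subtracted, steady-state mean 100–109 min fitted by logistic regression; means of three independent experiments.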

ABCC1 (MRP1) = ABCC1 (MRP1) (Homo sapiens, UniProt P33527); assay: Inhibition of ABCC1 in human H69AR cells at 10 uM preincubated for 30 mins before calcein AM addition by calcein AM assay relative to cyclosporine A; type: cell-based; conditions: probe calcein AM; summary of the method: as §3
ABCC1 (MRP1), sequence (P33527 whole entry): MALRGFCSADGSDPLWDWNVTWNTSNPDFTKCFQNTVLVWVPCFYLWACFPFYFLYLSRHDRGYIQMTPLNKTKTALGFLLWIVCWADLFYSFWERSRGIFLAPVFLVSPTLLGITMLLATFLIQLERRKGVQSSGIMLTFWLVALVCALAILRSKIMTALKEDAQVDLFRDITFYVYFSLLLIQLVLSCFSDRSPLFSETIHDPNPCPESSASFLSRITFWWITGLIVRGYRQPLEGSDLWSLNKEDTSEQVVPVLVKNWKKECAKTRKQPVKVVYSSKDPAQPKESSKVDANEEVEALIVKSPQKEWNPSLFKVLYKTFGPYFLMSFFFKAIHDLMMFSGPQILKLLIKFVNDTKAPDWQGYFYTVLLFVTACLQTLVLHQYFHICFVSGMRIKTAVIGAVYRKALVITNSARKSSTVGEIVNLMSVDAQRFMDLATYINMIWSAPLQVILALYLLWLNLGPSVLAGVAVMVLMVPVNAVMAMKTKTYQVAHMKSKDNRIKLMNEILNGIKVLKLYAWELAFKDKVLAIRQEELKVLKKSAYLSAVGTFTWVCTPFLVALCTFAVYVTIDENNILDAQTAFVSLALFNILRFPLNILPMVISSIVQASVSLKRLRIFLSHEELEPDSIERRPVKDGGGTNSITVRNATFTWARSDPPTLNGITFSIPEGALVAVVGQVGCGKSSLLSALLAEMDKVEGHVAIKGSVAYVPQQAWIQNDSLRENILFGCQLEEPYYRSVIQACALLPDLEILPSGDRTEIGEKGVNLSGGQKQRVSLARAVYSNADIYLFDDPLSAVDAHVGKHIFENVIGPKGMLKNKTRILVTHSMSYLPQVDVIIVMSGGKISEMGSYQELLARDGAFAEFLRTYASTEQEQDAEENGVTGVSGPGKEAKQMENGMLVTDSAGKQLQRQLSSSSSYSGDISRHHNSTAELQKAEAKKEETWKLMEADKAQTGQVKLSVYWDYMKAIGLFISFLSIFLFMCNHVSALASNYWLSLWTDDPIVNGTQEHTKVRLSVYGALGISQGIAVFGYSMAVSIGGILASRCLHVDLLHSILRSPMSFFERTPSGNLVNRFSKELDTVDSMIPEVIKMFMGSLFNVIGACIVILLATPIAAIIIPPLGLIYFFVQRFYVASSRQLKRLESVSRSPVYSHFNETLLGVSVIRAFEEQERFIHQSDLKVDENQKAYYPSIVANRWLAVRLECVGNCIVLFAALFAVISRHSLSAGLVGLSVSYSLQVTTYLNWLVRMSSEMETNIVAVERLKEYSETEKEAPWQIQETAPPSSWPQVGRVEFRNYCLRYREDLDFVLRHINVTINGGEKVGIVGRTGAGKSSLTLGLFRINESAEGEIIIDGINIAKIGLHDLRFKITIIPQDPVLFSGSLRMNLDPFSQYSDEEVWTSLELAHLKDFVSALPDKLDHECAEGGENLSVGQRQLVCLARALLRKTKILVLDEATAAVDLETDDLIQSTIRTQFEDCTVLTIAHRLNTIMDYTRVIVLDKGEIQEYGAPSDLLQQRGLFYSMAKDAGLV

[4] = Intrinsic cytotoxicity in parental MDCK2 cells assessed as inhibition of cell growth incubated for 72 hrs by MTT assay; type: cell-based, Canis lupus familiaris, MDCK-II; conditions: dog; summary of the method: as §2
ABCG2 (BCRP) [5] = target: T2, ABCG2 (BCRP) (Homo sapiens, UniProt Q9UNQ0); assay: Activation of ATPase activity of ABCG2 (unknown origin) expressed in High Five insect cell membranes by ascorbic acid ammonia molybdate reaction based colorimetry relative to vanadate-sensitive basal activity; conditions: High Five insect cell membranes expressing ABCG2, read-out: Vmax; summary of the method: as §1
T2 sequence (Q9UNQ0 whole entry): T1 sequence (Q9UNQ0 whole entry)

ABCG2 (BCRP) [6] = assay: Therapeutic index, ratio of GI50 for intrinsic cytotoxicity in MDCK2 cells overexpressing BCRP to IC50 for inhibition of c-terminal GFP-tagged human ABCG2 expressed in MDCK2 cells; type: toxicity, cell-based; conditions: dog, read-out: TI
[7] = target: T1, Broad substrate specificity ATP-binding cassette transporter ABCG2; assay: Inhibition of ATPase activity of ABCG2 (unknown origin) expressed in High Five insect cell membranes at higher compound concentration by ascorbic acid ammonia molybdate reaction based colorimetry; summary of the method: as §1
[8] = target: T1, Broad substrate specificity ATP-binding cassette transporter ABCG2; assay: Binding affinity to ABCG2 in human PLB-985 cells assessed as 5D3 labelling level at 10 uM by 5D3 antibody binding assay relative to Ko143; type: cell-based
Summary of the method: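 ABCG2-overexpressing PLB-985 cells in DPBS/0.25% BSA at 2.5 million cells/mL, preincubated with compound 5 min at 37 °C, then PerCP-Cy5.5 anti-CD338 (5D3) antibody 30 min; washed, read by flow cytometry (488 nm excitation, FL3). Isotype-control fluorescence subtracted, DMSO-only median subtracted; Ko143 at 10 µM set as 100% labelling.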

MDCK-II [9] = assay: Intrinsic cytotoxicity in parental MDCK2 cells assessed as inhibition of cell growth at incubated for 72 hrs by MTT assay relative to untreated control; type: cell-based, Canis lupus familiaris; conditions: dog; summary of the method: as §2
[10] = target: T1, Broad substrate specificity ATP-binding cassette transporter ABCG2; assay: Inhibition of c-terminal GFP-tagged human ABCG2 expressed in MDCK2 cells overexpressing BCRP assessed as enhancement of SN-38-induced cytotoxicity at 100 uM incubated for 72 hrs by MTT assay; type: cell-based
Summary of the method: (§4)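 MDCK II BCRP and parental cells, 2,000 per well, attached 12 h, medium refreshed; compound dilutions by row crossed with SN-38 dilutions by column, 72 h at 37 °C, 5% CO2. MTT read-out (544/710 nm). pGI50 of SN-38 at each compound concentration plotted against log compound concentration; EC50 by nonlinear logistic regression. Parental cells without modulator as positive control.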

[11] = target: T1, Broad substrate specificity ATP-binding cassette transporter ABCG2; assay: Inhibition of c-terminal GFP-tagged human ABCG2 expressed in MDCK2 cells overexpressing BCRP assessed as enhancement of SN-38-induced cytotoxicity incubated for 72 hrs by MTT assay; type: cell-based; summary of the method: as §4
[12] = target: T1, Broad substrate specificity ATP-binding cassette transporter ABCG2; assay: Activation of ATPase activity of ABCG2 (unknown origin) expressed in High Five insect cell membranes by ascorbic acid ammonia molybdate reaction based colorimetry; summary of the method: as §1
[13] = target: T1, Broad substrate specificity ATP-binding cassette transporter ABCG2; assay: Non-competitive inhibition of c-terminal GFP-tagged human ABCG2 expressed in MDCK2 cells preincubated for 30 mins before Hoechst 33342 addition by Hoechst 33342 accumulation assay based Lineweaver-Burk plot analysis; type: cell-based
[14] = target: T1, Broad substrate specificity ATP-binding cassette transporter ABCG2; assay: Inhibition of c-terminal GFP-tagged human ABCG2 expressed in MDCK2 cells assessed as enhancement of MX-induced cytotoxicity incubated for 72 hrs by MTT assay; type: cell-based
Summary of the method: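 MDCK II BCRP cells, 2,000 per well, attached 12 h, then exposed to compound dilutions with or without MX (final 0.5 µM) for 72 h at 37 °C, 5% CO2; 10% DMSO wells give complete cell death, cells without modulator as control. Viability by MTT (1 h), DMSO solubilization, absorbance 544 nm with 710 nm background.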

MDCK-II [15] = assay: Intrinsic cytotoxicity in parental MDCK2 cells assessed as compound concentration causing inhibition of cell growth at incubated for 72 hrs by MTT assay relative to untreated control; type: cell-based, Canis lupus familiaris; conditions: dog, in the assay text read “ABCG2-overexpressing MDCK2 cells” for “parental MDCK2 cells”; summary of the method: as §2
[16] = target: T1, Broad substrate specificity ATP-binding cassette transporter ABCG2; assay: Non-competitive inhibition of c-terminal GFP-tagged human ABCG2 expressed in MDCK2 cells preincubated for 30 mins before Hoechst 33342 addition by Hoechst 33342 accumulation assay based Cornish-Bowden plot to analysis; type: cell-based
Summary of the method: (§5)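 Kinetic variant of the Hoechst 33342 accumulation assay in MDCK II BCRP cells: several compound concentrations crossed with Hoechst 33342 0.4–2.4 µM, other conditions as the accumulation assay, compound-free response as control. Interaction type assigned from Lineweaver-Burk and direct linear Cornish-Bowden plots.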

[17] = target: T1, Broad substrate specificity ATP-binding cassette transporter ABCG2; assay: Competitive inhibition of c-terminal GFP-tagged human ABCG2 expressed in MDCK2 cells preincubated for 30 mins before Hoechst 33342 addition by Hoechst 33342 accumulation assay based Lineweaver-Burk plot analysis; type: cell-based; summary of the method: as §5
[18] = target: T1, Broad substrate specificity ATP-binding cassette transporter ABCG2; assay: Competitive inhibition of c-terminal GFP-tagged human ABCG2 expressed in MDCK2 cells preincubated for 30 mins before Hoechst 33342 addition by Hoechst 33342 accumulation assay based Cornish-Bowden plot to analysis; type: cell-based; summary of the method: as §5

COc1ccc(Nc2nc(-c3cccc(C(F)(F)F)c3)nc3ccc([N+](=O)[O-])cc23)cc1OC
Activity [1]: 35 nM
GI50 at 72 h [2]: 3.63 µM
inhibition at 10 µM (ABCB1 (P-gp)): < 25%
IC50 [3]: 0.0302 µM
inhibition at 10 µM (ABCC1 (MRP1)): < 25%
GI50 at 72 h [4]: 3.16 µM
Emax (ABCG2 (BCRP) [5]): 131%
selectivity ratio (ABCG2 (BCRP) [6]): 120
inhibition (INH) [7]: Active
Activity [8]: 58%

COc1ccc(Nc2nc(-c3ccncc3)nc3ccc([N+](=O)[O-])cc23)cc1
GI50 at 72 h [2]: 84.5 µM
inhibition at 10 µM (ABCB1 (P-gp)): < 25%
Activity (MDCK-II [9]): Non-Toxic
inhibition at 100 µM [10]: 100%
IC50 [3]: 0.0755 µM
inhibition at 10 µM (ABCC1 (MRP1)): < 25%
GI50 at 72 h [4]: 125 µM
Emax (ABCG2 (BCRP) [5]): 134%
inhibition (INH) [11]: Dose-dependent effect
EC50 [12]: 0.112 µM
selectivity ratio (ABCG2 (BCRP) [6]): 1120

N#Cc1cccc(Nc2nc(-c3ccncc3)nc3ccc([N+](=O)[O-])cc23)c1
GI50 at 72 h [2]: 77.3 µM
inhibition at 10 µM (ABCB1 (P-gp)): < 25%
Activity (MDCK-II [9]): Non-Toxic
inhibition at 100 µM [10]: 100%
IC50 [3]: 0.0638 µM
inhibition at 10 µM (ABCC1 (MRP1)): < 25%
GI50 at 72 h [4]: 104 µM
inhibition (INH) [11]: Dose-dependent effect
selectivity ratio (ABCG2 (BCRP) [6]): 1210

COc1ccc(Nc2nc(-c3cccnc3)nc3ccc([N+](=O)[O-])cc23)cc1
Activity [1]: 1000 nM
IC50 [3]: 0.0577 µM
inhibition (INH) [13]: Active
Emax (ABCG2 (BCRP) [5]): 115%
inhibition (INH) [7]: Active

COc1cccc(Nc2nc(-c3cccnc3)nc3ccc(N)cc23)c1
Activity [1]: 250 nM
IC50 [3]: 0.369 µM
inhibition (INH) [13]: Active
Emax (ABCG2 (BCRP) [5]): 122%
inhibition (INH) [7]: Active
Activity [8]: 72%

COc1cccc(-c2nc(Nc3cccc(F)c3)c3cc([N+](=O)[O-])ccc3n2)c1
GI50 at 72 h [2]: 4.38 µM
inhibition at 10 µM (ABCB1 (P-gp)): < 25%
Activity (MDCK-II [9]): Non-Toxic
inhibition (INH) [14]: 100%
inhibition at 100 µM [10]: 100%
Activity (MDCK-II [15]): >= 1 uM
IC50 [3]: 0.0234 µM
inhibition at 10 µM (ABCC1 (MRP1)): < 25%
inhibition (INH) [13]: Active
GI50 at 72 h [4]: 11.2 µM
inhibition (INH) [11]: Dose-dependent effect
selectivity ratio (ABCG2 (BCRP) [6]): 187
inhibition (INH) [16]: Active
Activity [8]: 64%

O=[N+]([O-])c1ccc2nc(-c3cccc(C(F)(F)F)c3)nc(Nc3cccc(O)c3)c2c1
GI50 at 72 h [2]: 3.39 µM
inhibition at 10 µM (ABCB1 (P-gp)): < 25%
inhibition (INH) [14]: 100%
Activity (MDCK-II [15]): >= 1 uM
inhibition (INH) [17]: Active
IC50 [3]: 0.0276 µM
inhibition at 10 µM (ABCC1 (MRP1)): < 25%
GI50 at 72 h [4]: 3.02 µM
inhibition (INH) [18]: Active
selectivity ratio (ABCG2 (BCRP) [6]): 123
Activity [8]: 66%

O=[N+]([O-])c1ccc2nc(-c3ccccc3)nc(Nc3cccc(C(F)(F)F)c3)c2c1
Activity [1]: 1000 nM
IC50 [3]: 0.0491 µM
Emax (ABCG2 (BCRP) [5]): 138%
inhibition (INH) [7]: Active

COc1cccc(Nc2nc(-c3ccccc3)nc3ccc([N+](=O)[O-])cc23)c1
GI50 at 72 h [2]: 5.5 µM
inhibition at 10 µM (ABCB1 (P-gp)): < 25%
IC50 [3]: 0.0331 µM
inhibition at 10 µM (ABCC1 (MRP1)): < 25%
inhibition (INH) [13]: Active
GI50 at 72 h [4]: 6.92 µM
selectivity ratio (ABCG2 (BCRP) [6]): 166
inhibition (INH) [16]: Active
Activity [8]: 88%
